PTEN del growth = suppresses growth of cells with PTEN deletion. HCT116 PTEN-null viability, CellTiter-Glo, 60 h; hits give low values. viability, % at 10 µM. 1.2% of 140,000 active. AID 827;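 active = viability at or below a set limit, 4 SD under the median of all tested compounds, cut at about 3.7% in these data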;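 also: PTEN knockout HCT116 line with beta catenin targeted HCT116 as companion control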
HUVEC prolif 384 = inhibitors of human endothelial cell proliferation | HUVEC proliferation, CellTiter-Glo luminescence, 72 h; hits give low values | 1.1% of 86,000 active | viability, % at 10 µM (by protocol) | AID 648;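 active = viability at or below 30%; inactive = viability above 30%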;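 also: 100% = median luminescence of DMSO-only cell control wells on each plate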
H69AR inhibit = growth inhibitors of human H69AR lung tumor cells. H69AR lung tumor viability, ATP luminescence, 72 h; hits give low values. viability, % at 10 µM. 6% of 85,000 active. AID 598;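 active = viability at or below 40%; inactive = viability above 40%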;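 also: multidrug resistant small cell line overexpressing MRP-1 efflux transporter; 100% = mean luminescence of untreated control wells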
HCT116 bCat-KO = beta-catenin-lacking colon tumor cell growth suppression. AID 818. viability, % at 10 µM. HCT116 beta-catenin knockout viability, CellTiter-Glo, 60 h; hits give low values. 1.5% of 140,000 active;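 active = viability at or under a set limit, the compound median less 4 SD, cut at about 6% in these data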;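 also: 0% = Hyamine 1622 control at 20 µM and 100% = untreated cell control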
Fibroblast inh = blocks proliferation of human lung fibroblasts; LL 47 human lung fibroblast viability, ATP luminescence; hits give low values; viability, % at 10 µM; 1.1% of 85,000 active; AID 719;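 active = viability at or below 50% in the single dose screen; inactive = viability above 50%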;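 also: compound exposure lasted 72 h before the ATP readout; 100% = median luminescence of untreated cell-only wells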
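Material: human LL 47 lung fibroblast cells; quantity: 1,150 cells/well; medium: IMEM plus 15% FBS; doses: 0.1% DMSO in all compound wells; timing: overnight attachment after seeding, then 72 h compound exposure at 37 °C; detection: CellTiter-Glo luminescence; measure: % viability of median cell-only signal; controls: cell-only wells, no compound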
Phagocyt inh = macrophage phagocytosis inhibition; J774A.1 macrophage IgG-bead phagocytosis, imaging; inhibition, % at 5 µM; 0.07% of 110,000 active;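 active = inhibition above the mean of the plate negative controls plus 5 SD, cut at about 13% in these data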;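 also: phagocytic index as fraction of beads internalized from green versus red external bead signal; plate controls were DMSO negative control for no effect and cytochalasin-D positive control for full effect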
* = called active by the depositor; · = no result given. Only a selection was taken, and hits are over-represented in it overall.

SMILES	PTEN del growth	HUVEC prolif 384	H69AR inhibit	HCT116 bCat-KO	Fibroblast inh	Phagocyt inh
CCN(CC)c1ccc(/C=c2/sc3nnc(-c4ccccc4C)n3c2=O)cc1	102.0	67.9	20.3*	99.7	87.6	1.3
Cc1cccc(-n2c(=O)[nH]c3c(C(N)=O)nc(-c4ccccc4Cl)nc32)c1	1.5*	88.5	2.5*	1.8*	53.2	1.7
Cc1ccc(NC(=O)c2ccc(N/N=C/c3cccc(O)c3)c([N+](=O)[O-])c2)cc1	1.9*	·	·	2.9*	·	·
N#CCCn1cc(/C=N/O)c(-c2ccc(Cl)cc2)n1	88.5	101.3	95.2	86.0	93.2	·
CCOC(=O)c1c(C)n(C)c2cc(Br)c(C)cc12	95.2	98.4	97.2	90.5	99.2	0.5
Clc1cc(Br)ccc1OCCOCCN1CCOCC1	93.0	84.1	94.7	99.3	98.7	0.3
Cc1ccc(C)c(/C=C/C(=O)c2ccccc(=O)c2O)c1	8.2	·	·	11.8	·	-2.9
COC(=O)C1=C(C)N(Cc2ccco2)C(=O)N[C@@H]1c1cccc(C(F)(F)F)c1	0.7*	·	·	0.7*	·	·
O=C1CC(Sc2ncccn2)C(=O)N1c1ccccc1 (centres undefined)	103.1	104.0	96.6	113.8	104.8	0.4
O=C(Nc1cccc(C(F)(F)F)c1)C12CC3CC(CC(C3)C1)C2	1.0*	88.2	79.0	0.9*	98.2	·
O=C(CSc1nnc(Cc2cccs2)n1-c1ccccc1)NCc1ccc2c(c1)OCO2	95.8	103.4	97.1	90.2	·	-0.2
CCOC(=O)c1cnc(-n2nc(C)cc2C)nc1Nc1ccc(C)cc1	70.8	·	·	58.2	·	0.1
CC(C)COc1cccc(C(=O)Nc2ccc(S(=O)(=O)N3CCOCC3)cc2)c1	90.9	41.0	21.7*	88.6	88.2	-1.8
CCOc1cc(C)c(Cl)cc1S(=O)(=O)n1cnc2ccccc21	87.7	76.5	38.5*	98.4	97.1	6.5
O=C(O)c1cc(S(=O)(=O)Nc2ccc3c(c2)OCCO3)c(Cl)cc1Cl	93.5	89.3	93.5	88.0	90.2	-0.1
Cc1ccc(S(=O)(=O)CCC(=O)c2ccc(O)cc2O)cc1	29.6	86.8	1.0*	45.1	86.9	-0.8
CN1CCN(c2ncnc3c2[nH]c2ccc(F)cc23)CC1	84.5	83.4	77.8	83.1	101.6	-1.3
O=C(Cc1ccccc1)Nc1cccc(N2CCCC2)c1	98.3	102.6	98.6	89.7	106.3	-0.2
CCCOC(=O)C1[C@H]2C(=O)N(CC3CCCO3)C[C@]23C=C[C@H]1O3 (some centres undefined)	93.8	107.0	94.3	98.5	98.9	-0.8
Cc1csc(=Nc2cccnc2)n1CC1CCCCC1	87.7	·	·	80.5	·	-3.2
COc1cc2nc(NCC3CCCO3)n3nc(-c4cccnc4)nc3c2cc1OC (centres undefined)	87.7	71.4	20.9*	82.8	86.9	0.3
CCCCCCCCCCS(=O)(=O)N/N=C/c1ccc(O)cc1	90.8	·	·	87.2	·	·
Cc1ccc2occ(C3N[C@H](C(=O)O)CS3)c(=O)c2c1 (some centres undefined)	92.5	·	·	92.2	·	·
Cn1nc(-c2ccc(Cl)cc2)c2cc(C(=O)NCCCN3CCCC3)sc21	1.7*	1.7*	0.9*	1.5*	13.9*	·
CC1Cc2cc(-c3csc(NC(=O)Cc4cccs4)n3)ccc2N1S(C)(=O)=O (centres undefined)	6.5	67.5	74.7	5.6*	79.2	-0.6
SMILES	PTEN del growth	HUVEC prolif 384	H69AR inhibit	HCT116 bCat-KO	Fibroblast inh	Phagocyt inh
CN(C)CCCN1c2ccccc2Sc2ccc(C(F)(F)F)cc21	13.3	46.8	1.5*	11.0	41.3*	·
O=C(CN1N=C(c2ccc(Cl)cc2)CCC1=O)NCCN1CCc2ccccc2C1	77.6	·	·	72.7	·	-4.5
CCCCS(=O)(=O)NC1=NCN(Cc2ccco2)CN1	94.6	115.3	85.7	92.8	106.9	·
O=C(Nc1nnc(-c2ccc3c(c2)OCCO3)o1)c1ccc(Cc2ccccc2)cc1	18.9	9.6*	37.0*	17.9	89.0	-0.2
CN1CCN(c2cc3c(c4c2[nH]c2ccccc24)C(=O)CC(C)(C)C3)CC1	1.8*	3.3*	0.9*	1.4*	18.7*	0.6
CCOc1ccc(NCc2cc3c(C(C)(C)C)nn(-c4ccccc4)c3[nH]c2=O)cc1	1.2*	·	·	2.3*	·	1.5
CCOC(=O)c1csc(Nc2nc3ccc(F)cc3s2)n1	5.3	·	·	4.7*	·	-0.5
CCC(CO)[n+]1c(C)cc(/C=C2\Sc3ccccc3N2Cc2ccccc2)cc1C (centres undefined)	1.6*	·	·	1.4*	·	-1.7
CCCCCCCc1nc2c(=O)[nH]c3ccccc3c2o1	·	95.0	104.3	·	·	·
O=C(CSc1nc(-c2ccco2)cc(C(F)(F)F)n1)Nc1ccc2c(c1)OCO2	64.2	67.9	23.8*	67.6	90.0	·
Cc1ccc2[nH]c(=O)c(CN(CCCN3CCOCC3)C(=O)Nc3cccc(Cl)c3)cc2c1	33.4	8.5*	20.2*	39.8	63.5	-9.0
CCOc1ccc(NC(=O)C(c2ccccn2)N(C(=O)CCl)c2ccc(F)cc2)cc1 (centres undefined)	89.1	·	·	83.5	·	-9.1
CC(=O)c1sc(NC(=O)C=C(C)C)nc1C	89.4	79.0	93.6	98.3	97.2	·
NNc1ncnc2c1cnn2-c1ccccc1	77.0	72.9	20.3*	75.5	91.5	-0.3
Clc1ccccc1Cn1nnc2c(Nc3ccccc3)ncnc21	91.3	101.3	·	94.3	99.0	-0.7
CC1=NOC(=O)/C1=C\c1ccc(-c2cc(Cl)ccc2Cl)o1	2.5*	8.2*	2.0*	3.0*	6.3*	1.7
Cc1cc([N+](=O)[O-])ccc1NC(=S)NC(=O)C(c1ccccc1)c1ccccc1	79.0	81.4	32.1*	87.2	93.8	-0.4
O=[N+]([O-])/C=C/c1cn(Cc2ccc(F)cc2)c2ccccc12	1.4*	·	·	1.9*	·	·
Cc1ccccc1-c1nc(CN2CCC(C(=O)O)CC2)c(C)o1	103.0	112.1	115.9	107.0	98.2	0.1
CC(C)(C)OC(=O)COc1cc(OCC(=O)OC(C)(C)C)c2c(=O)cc(-c3ccccc3)oc2c1	1.7*	·	·	1.5*	·	-1.3
Cc1nnc(SCC(=O)c2ccccc2)n1Cc1ccccc1	94.5	·	·	90.4	·	-3.6
CC(=O)Nc1ccc(SCC(=O)N(CCC#N)c2ccc(C)cc2)cc1	95.6	98.8	32.9*	100.0	109.4	2.4
Cc1csc(NC(=O)c2cc(-c3ccccc3)nc3ccccc23)n1	35.2	·	·	40.0	·	-7.9
Cn1c(=O)c2c(-c3ccccc3)n3c4ccccc4ncc3c2n(C)c1=O	·	69.8	37.8*	·	90.9	·
CN1CCN(C(=S)c2ccc(OCC(=O)Nc3cccc(C(F)(F)F)c3)cc2)CC1	65.2	·	·	51.3	·	·
CCN(CC)S(=O)(=O)c1ccc(NC2CCCc3ccccc32)nc1 (centres undefined)	0.5*	90.2	87.4	0.6*	93.9	·
COCc1cc(CN2CCN(C)CC2)c(O)c2ncccc12	80.7	90.1	25.3*	69.4	86.7	-0.7
CCOC(=O)c1oc2ccccc2c1NC(=O)c1cccc(OC)c1	77.7	99.7	77.9	90.0	97.3	3.0
